The source of these data is ChEMBL document CHEMBL1641490, “Dicationic phenyl-2,2'-bichalcophenes and analogues as antiprotozoal agents” (Bioorg Med Chem, 2011).

Molecules are shown by their SMILES. Active and inactive are the calls of the source. The rule behind the calls is not given here.

For data set [1], the system named is Trypanosoma brucei rhodesiense. The data set is described as follows: Antitrypanosomal activity against Trypanosoma brucei rhodesiense STIB900 after 70 hrs by alamar blue assay. In kind it is functional, organism-based. Conditions: STIB900, 70 h. Summed up: (§1)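 Parasites were Trypanosoma brucei rhodesiense STIB900 and Plasmodium falciparum K1. Values are averages of duplicate determinations.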
On the technique in general: The colour change of resazurin is a common sign of viable cells or microbes.

The test system of another data set is L6. Put plainly: Cytotoxicity against rat L6 cells by alamar blue assay. In kind it is cell-based.
Data set [2] is described as follows: Selectivity index, ratio of IC50 for rat L6 cells to IC50 for Trypanosoma brucei rhodesiense STIB900. It counts as toxicity, cell-based. Conditions: L6 cells versus Trypanosoma brucei rhodesiense STIB900, read-out: Ratio IC50. Summed up: (§2)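 Ratio of IC50 in cultured L6 rat myoblasts (Alamar Blue read-out) to IC50 against P. falciparum K1 or T. b. rhodesiense STIB900. Parasite values are the average of duplicate determinations.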

The test system of another data set is Plasmodium falciparum. Put plainly: Antiplasmodial activity against Plasmodium falciparum K1 infected in human RBC after 48 hrs by [3H]-hypoxanthine incorporation assay. In kind it is functional, organism-based. Summed up:
as §1

Data set [3] can be described thus: Selectivity index, ratio of IC50 for rat L6 cells to IC50 for Plasmodium falciparum K1. It counts as toxicity, cell-based. To be noted: L6 cells versus Plasmodium falciparum K1, read-out: Ratio IC50. Summed up: as §2
In data set [4] the test system is Trypanosoma brucei rhodesiense. Put plainly: Antitrypanosomal activity against Trypanosoma brucei rhodesiense STIB900 infected in NMRI mouse assessed as effect on survival days at 5 mg/kg, ip […] measured up to 60 days. In kind it is functional. To be noted: route intraperitoneal.
For data set [5], the system named is Trypanosoma brucei rhodesiense. The data set is described as follows: Antitrypanosomal activity against Trypanosoma brucei rhodesiense STIB900 infected in NMRI mouse assessed as parasitemia free host at 5 mg/kg, ip administered 2 days after post infection for 4 consecutive days measured up to 60 days. In kind it is functional, organism-based. Further details: dose 5 mg/kg.

For data set [6], the system named is Trypanosoma brucei rhodesiense. The data set is described as follows: Antitrypanosomal activity against Trypanosoma brucei rhodesiense STIB900 infected in NMRI mouse assessed as effect on survival days at 20 mg/kg, ip administered 2 days after post infection for 4 consecutive days measured up to 60 days. It counts as functional. Conditions: route intraperitoneal.

For `Cl.N=C(N)c1ccc(-c2ccc(-c3ccc(C(=N)N)o3)s2)cc1`, the values for the IC50 (in data set [1]; with L6; in the data set on Plasmodium falciparum) were 2 nM, 29300 nM and 0.9 nM, respectively. Moreover, the selectivity ratio in data set [2] came to 14900; in data set [3] it was 32600. The Survival in data set [4] is more than 46.5 days. Further, the ΔTm (commonly the shift of the melting midpoint relative to a reference) in the data set on Nucleic Acid was found to be 13.1 °C.

As to `Cl.N=C(N)c1ccc(-c2ccc(-c3ccc(C(=N)N)o3)o2)cn1`, the IC50 (commonly the concentration that inhibits the measured activity by half) in [1] was 6 nM; with L6, 38500 nM; in the data set on Plasmodium falciparum, 1 nM. The selectivity ratio came to 6420 in data set [2] and 38500 in data set [3]. Besides, the result in data set [5] was inactive. In addition, the Survival in [4] turned out to be 41.75 days. Moreover, the ΔTm in the data set with Nucleic Acid turned out to be 5.5 °C.

Regarding `Cl.N=C(N)c1ccc(-c2ccc(-c3ccc(C(=N)N)o3)o2)cc1`, the IC50 was 12 nM in data set [1], 37800 nM with L6 and 41.5 nM in the data set with Plasmodium falciparum. For the same compound, the selectivity ratio in data set [2] was 3150; in data set [3], 910. Moreover, the Survival in data set [6] is more than 45.5 days. In the data set with Nucleic Acid, the ΔTm was 8.5 °C.

For the compound `Cl.N=C(N)c1ccc(-c2ccc(-c3ccc(C(=N)N)s3)s2)cn1`, the IC50 in [1] amounted to 4 nM; in the data set with L6 it was 4000 nM; in the data set with Plasmodium falciparum, 2.3 nM. For the same compound, the selectivity ratio came out at 1000 in [2] and 1740 in [3]. Also, the Survival in data set [4] worked out at 49 days. In addition, the ΔTm in the data set with Nucleic Acid came to 16.6 °C.

Consider `N=C(N)c1ccc(OCCCCCOc2ccc(C(=N)N)cc2)cc1` [PENTAMIDINE], for which the IC50 is 6000 nM in the data set with L6 and 6.4 nM in the data set on Plasmodium falciparum. The Survival in data set [4] is more than 45 days.

For the compound `Cl.N=C(N)c1ccc(-c2ccc(-c3ccc(C(=N)N)s3)s2)cc1`, the figures for the IC50 (in data set [1]; with L6; in the data set with Plasmodium falciparum) were 2 nM, 6000 nM and 10.4 nM, respectively. For the same compound, the selectivity ratio in data set [2] worked out at 3000; in data set [3], 576. For the same compound, the result in data set [5] was inactive. Further, in data set [4], the Survival amounted to 25.25 days. In the data set on Nucleic Acid, the ΔTm is 18.1 °C.

As to `N=C(N)c1ccc(-c2ccc(-c3ccc(C(=N)N)cc3)o2)cc1` [FURAMIDINE], in data set [5], the result was Active. Besides, the Survival in [4] was more than 46 days.

As to `Cl.N=C(N)c1ccc(-c2ccc(-c3ccc(C(=N)N)s3)o2)cc1`, the figures for the IC50 (in data set [1]; with L6; in the data set with Plasmodium falciparum) were 6 nM, 10900 nM and 17.4 nM, respectively. Also, the selectivity ratio in data set [2] stood at 1820; in data set [3], 626. Further, the result in [5] was inactive. For the same compound, the Survival in data set [4] is 16.75 days. In the data set with Nucleic Acid, the ΔTm came to 14.1 °C.

As to `Cl.N=C(N)c1ccc(C#Cc2ccc(-c3ccc(C(=N)N)o3)o2)cc1`, the IC50 in data set [1] was 42 nM; in the data set with L6, 63000 nM; with Plasmodium falciparum it was 14.1 nM. Also, the values for the selectivity ratio in [2] and in data set [3] were 1500 and 4470, respectively. Also, the result in data set [5] was inactive. Besides, in data set [4], the Survival turned out to be 15.25 days. For the same compound, in the data set on Nucleic Acid, the ΔTm worked out at 4 °C.
